Measured values gathered from unrelated publications.
Protocols differ between the studies behind these lines.
Target: Serine/threonine-protein kinase tousled-like 1 (TLK1, Homo sapiens, UniProt Q9UKI8)
One construct used (Q9UKI8 1-766): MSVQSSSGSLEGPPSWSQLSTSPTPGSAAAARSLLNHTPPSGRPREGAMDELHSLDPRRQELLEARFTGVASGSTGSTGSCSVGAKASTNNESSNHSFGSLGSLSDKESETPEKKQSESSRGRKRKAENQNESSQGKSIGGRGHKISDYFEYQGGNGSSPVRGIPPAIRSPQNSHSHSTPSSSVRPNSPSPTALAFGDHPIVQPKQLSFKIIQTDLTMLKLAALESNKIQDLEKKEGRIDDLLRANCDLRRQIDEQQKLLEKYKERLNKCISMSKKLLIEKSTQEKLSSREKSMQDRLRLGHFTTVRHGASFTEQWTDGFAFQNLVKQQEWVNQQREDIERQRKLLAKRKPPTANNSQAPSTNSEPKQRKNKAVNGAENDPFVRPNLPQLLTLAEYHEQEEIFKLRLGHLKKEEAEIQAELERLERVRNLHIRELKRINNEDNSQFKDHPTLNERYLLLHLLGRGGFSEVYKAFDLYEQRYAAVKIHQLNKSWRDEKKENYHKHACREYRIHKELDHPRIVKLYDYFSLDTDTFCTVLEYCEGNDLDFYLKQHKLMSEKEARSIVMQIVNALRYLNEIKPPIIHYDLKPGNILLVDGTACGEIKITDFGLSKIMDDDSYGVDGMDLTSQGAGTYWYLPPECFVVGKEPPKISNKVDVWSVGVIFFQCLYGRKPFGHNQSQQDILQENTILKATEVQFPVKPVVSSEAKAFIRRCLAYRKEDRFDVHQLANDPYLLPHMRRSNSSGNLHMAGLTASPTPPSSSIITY

SMILES | test | setting | remaining binding [%]
Cc1cnc(Nc2ccc(C(=O)N3CCC(N4CCCC4)CC3)cc2)nc1-c1cc2ccccc2s1 | binding, competition with immobilised ligand | 1 µM | 21
O=C(Nc1ccc(Oc2ccc(F)cc2)cc1)N1CCc2ncccc2[C@H]1c1ccc(F)cc1 | cell-free assay, competition with immobilised ligand | 1 µM | 100
CCN1CCN(Cc2ccc(C(=O)Nc3ccc(C)c(Oc4ccc5c(c4)CC(=O)N5)c3)cc2C(F)(F)F)CC1 | binding, competition with immobilised ligand | 1 µM | 88
Nc1ncc2c(n1)-c1c([nH]c3ccc(C#CC4CC4)cc13)CCCC2 | binding, competition with immobilised ligand | 1 µM | 87
CN(c1nccc(-c2cnn3ncccc23)n1)C1CC1 | binding | 1 µM | 100
CNC(=O)[C@@H]1CC[C@@H](n2c(-c3ccc4cnccc4c3)nc3ccc(C(=O)NCc4cccc(C(N)=O)c4)cc32)C1 | binding, competition with immobilised ligand | 1 µM | 97
O=C1NC(c2ccccn2)Sc2ccccc21 (centres unmarked) | cell-free assay, competition with immobilised ligand | 1 µM | 94
COc1ncc2cc3ccccc3nc2c1C#N | cell-free assay, competition with immobilised ligand | 5 µM | 86
CN(C)c1nccc(-c2cnc3ncccn23)n1 | binding | 1 µM | 81
O=C(Nc1cccnn1)N1CC(C/C=C/c2cncc(Oc3ccc(C(F)(F)F)cn3)n2)C1 | cell-free assay, competition with immobilised ligand | 1 µM | 98
O=C(NCCCN1CCOCC1)c1ccc(Nc2ncc(Cl)c(-c3ccc(Cl)s3)n2)cc1 | binding, competition with immobilised ligand | 1 µM | 75
N[C@H]1CCN(c2nccc(-c3cnn4ncccc34)n2)C1 | binding | 1 µM | 64
O=C(c1ccc(Nc2ncc(Cl)c(-c3ccc(Cl)s3)n2)cc1)N1CCC(N2CCCC2)CC1 | binding, competition with immobilised ligand | 1 µM | 32
C[C@@H]1CCN(c2nccc(-c3cnn4ncccc34)n2)C1 | binding | 1 µM | 79
CCC(=O)N[C@@H]1CC[C@H](C(=O)N(C)c2ccc(-c3nc4ccccc4o3)cc2)C1 | cell-free assay, competition with immobilised ligand | 1 µM | 100
O=C(Nc1c[nH]nc1C(=O)NC1CCNCC1)c1cc(F)cc(F)c1 | binding, competition with immobilised ligand | 1 µM | 100
CN(C)c1nccc(-c2cnn3ncccc23)n1 | binding | 1 µM | 92
Cc1c[nH]c2nccc(Oc3c(F)cc(Nc4cc(Cl)nc(N)n4)cc3F)c12 | cell-free assay, competition with immobilised ligand | 0.1 µM | 100
F[C@@H]1CCN(c2nccc(-c3cnn4ncccc34)n2)C1 | binding | 1 µM | 100
CN(C)C(=O)Cn1cc(-c2nc([C@@](C)(c3ccc(-c4cnc(N)nc4)cc3)C3CC3)no2)cn1 | cell-free assay, competition with immobilised ligand | 1 µM | 100
